Laboratory results reported in ChEMBL document CHEMBL5303300, “EUbOPEN Chemogenomics Library - Multiplex” (2023).
Values joined by “and” are separate entries in the source; they are usually repeats but may differ in a detail not shown here. Equal entries are not always repeated.

Tested on: Fibroblast
Assay: Multiplex assay against human fibroblast
Type: toxicity, cell-based
Details: number of replicates 2
Outline: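 With compound added, live cells were imaged on a CQ1 microscope at 37°C and 5% CO2; staining with Hoechst33342, BioTracker Green Microtubule Cytoskeleton Dye, MitoTracker Red and Annexin V Alexa Fluor 680 had been done at seeding. The CellPathfinder machine-learning gating scheme split cells into Hoechst high-intensity objects or normal cells, normal cells into healthy, pyknosed or fragmented nuclei, and pyknosed cells into mitotic or apoptotic. The tubulin, mitochondrial-mass and membrane-permeability phenotypes are per cents of healthy-nucleus cells.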

[1] = 12 h, 1 µM, compound concentration 1 uM
[2] = 12 h, 10 µM, compound concentration 10 uM
[3] = 24 h, 1 µM, compound concentration 1 uM
[4] = 24 h, 10 µM, compound concentration 10 uM
[5] = 48 h, 1 µM, compound concentration 1 uM
[6] = 48 h, 10 µM, compound concentration 10 uM

**Q.** Which results are given for CCCN(CCc1cccs1)[C@H]1CCc2c(O)cccc2C1 [ROTIGOTINE]?
**A.** Population Apoptotic (%) [1]: 73% and 35%; Population Fragmented Nuclei (%) [1]: 9% and 11%; Population Healthy Nuclei (%) [1]: 76% and 71%; Population Hoechst High Intensity Objects (%) [1]: 0%; Population Membrane Permeable-Phenotype (%) [1]: 6% and 3%; Population Mitochondria Different-Phenotype (%) [1]: 2% and 0%; Population Mitotic Cells (%) [1]: 26% and 64%; Population Normal (%) [1]: 100% and 99%; Population Pyknosed Nuclei (%) [1]: 14% and 16%; Population Tubulin-Different-Phenotype (%) [1]: 15% and 10%; Population Fragmented Nuclei (%) [2]: 17% and 18%; Population Healthy Nuclei (%) [2]: 78% and 73%; Population Hoechst High Intensity Objects (%) [2]: 0%; Population Membrane Permeable-Phenotype (%) [2]: 0% and 1%; Population Mitochondria Different-Phenotype (%) [2]: 0% and 1%; Population Mitotic Cells (%) [2]: 50% and 86%; Population Normal (%) [2]: 100%; Population Pyknosed Nuclei (%) [2]: 4% and 7%; Population Tubulin-Different-Phenotype (%) [2]: 13% and 14%; Population Apoptotic (%) [3]: 52% and 46%; Population Fragmented Nuclei (%) [3]: 9% and 12%; Population Healthy Nuclei (%) [3]: 81% and 75%; Population Hoechst High Intensity Objects (%) [3]: 0%; Population Membrane Permeable-Phenotype (%) [3]: 4%; Population Mitochondria Different-Phenotype (%) [3]: 0% and 1%; Population Mitotic Cells (%) [3]: 47% and 53%; Population Normal (%) [3]: 100% and 99%; Population Pyknosed Nuclei (%) [3]: 9% and 12%; Population Tubulin-Different-Phenotype (%) [3]: 7% and 6%; Population Fragmented Nuclei (%) [4]: 24% and 14%; Population Healthy Nuclei (%) [4]: 71% and 80%; Population Hoechst High Intensity Objects (%) [4]: 0%; Population Membrane Permeable-Phenotype (%) [4]: 1% and 0%; Population Mitochondria Different-Phenotype (%) [4]: 0% and 2%; Population Normal (%) [4]: 100%; Population Pyknosed Nuclei (%) [4]: 3% and 5%; Population Tubulin-Different-Phenotype (%) [4]: 10% and 8%; Population Apoptotic (%) [5]: 36% and 68%; Population Fragmented Nuclei (%) [5]: 11% and 13%; Population Healthy Nuclei (%) [5]: 82% and 79%; Population Hoechst High Intensity Objects (%) [5]: 0%; Population Membrane Permeable-Phenotype (%) [5]: 3% and 2%; Population Mitochondria Different-Phenotype (%) [5]: 0%; Population Mitotic Cells (%) [5]: 63% and 31%; Population Normal (%) [5]: 100%; Population Pyknosed Nuclei (%) [5]: 5% and 7%; Population Tubulin-Different-Phenotype (%) [5]: 5% and 3%; Population Apoptotic (%) [6]: 87% and 80%; Population Fragmented Nuclei (%) [6]: 19% and 20%; Population Healthy Nuclei (%) [6]: 76% and 77%; Population Hoechst High Intensity Objects (%) [6]: 0%; Population Membrane Permeable-Phenotype (%) [6]: 3% and 1%; Population Mitochondria Different-Phenotype (%) [6]: 0%; Population Mitotic Cells (%) [6]: 12% and 20%; Population Normal (%) [6]: 100%; Population Pyknosed Nuclei (%) [6]: 4% and 2%; Population Tubulin-Different-Phenotype (%) [6]: 9% and 3%
